Reference: ChEMBL document CHEMBL3272214, “2-Deaminoactinomycin D, synthesis and interaction with deoxyribonucleic acid” (J Med Chem, 1977)
Active and inactive are the calls of the source. The calls are words filed in the database; no cut-off is given here. *1 amine or outer side, *2 acyl side, *3 side chain or, on linkers, in order; H or OH if unused. Where a SMILES comes first, the peptide text is derived from it. Bridges are numbered along the chain shown (N, C = ends). Roman numbers before positions name the chains, in order. [ ]: non-standard residue; d: D form. Actinocin(1to9) = Cc1c2oc3c(C)ccc(C(=O)[*:2])c3nc-2c(C(=O)[*:1])c(N)c1=O; NMeV = CN[C@H](C(=O)O)C(C)C; Sar = CNCC(=O)O

Assays:
[1] = tested on: Escherichia coli; experiment: Induction of Escherichia coli omega enzyme-mediated relaxation of Escherichia coli (RR1) pBR313 closed circular DNA at 40 X 10^-12 mol preincubated for 10 mins followed by enzyme-addition measured after 30 mins by agarose gel electrophoretic analysis
Summary of the method: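 Plasmid pBR313 was isolated from E. coli RR1 cleared lysate by agarose A50 gel filtration. 1.10 μg DNA in 80 mM potassium phosphate pH 7.6, 3 mM MgCl2, 1 mM EDTA was preincubated with drug (40×10⁻¹² mol) for 10 min at 37 °C. About 300 units of ω enzyme were added for 30 min. The reaction was stopped with EDTA and phenol/chloroform extracted. Read-out was 0.7% agarose slab gel electrophoresis with ethidium staining, compared with ethidium bromide.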

[2] = tested on: Calf thymus DNA; experiment: Binding affinity to calf thymus DNA assessed as change in melting temperature at 5.2 X 10^-6 M by thermal denaturation assay; format: nucleic-acid assay; conditions: Bos taurus
Summary of the method: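 Calf thymus DNA filtered, concentration set by A259 (ε 6800). Drug in Me2SO diluted into 0.01 M phosphate pH 7.0. Final: drug 5.2×10⁻⁶ M, DNA 5.2×10⁻⁵ M (P), EDTA 1×10⁻⁵ M, 5% Me2SO. Equilibrated at 50 °C, then heated at 18 °C/h while absorbance was recorded. Tm corrected for volume expansion, temperature lag and baseline. ΔTm = Tm(complex) − Tm(DNA).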

[3] = tested on: L1210; experiment: Inhibition of DNA synthesis in mouse L1210 cells assessed as [3H]-thymidine incorporation preincubated for 3 hrs before [3H]-thymidine addition measured after 1 hr by scintillation spectrometric analysis; format: functional; conditions: read-out: ED50 (the source's name)
Summary of the method: (§1)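 L1210 cell assay run by a previously described method. Compounds were dissolved in Me2SO and diluted in growth medium to a final 1% Me2SO. The value reported is ED50.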

[4] = tested on: L1210; experiment: Inhibition of RNA synthesis in mouse L1210 cells assessed as [3H]-uridine incorporation preincubated for 3 hrs before [3H]-uridine addition measured after 1 hr by scintillation spectrometric analysis; format: functional; conditions: read-out: ED50 (the source's name); summary of the method: as §1
[5] = tested on: P388; experiment: Antitumor activity against mouse P388 cells allografted in mouse assessed as increase in life span at 0.108 mg/kg administered qd on day 1, 5 and 9 relative to control; format: functional; conditions: P388, 24 h
Summary of the method: (§2)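 In vivo testing in tumour-bearing mice was run by the NCI Division of Cancer Treatment. Drug was given on a QD 1, 5, 9 schedule, and 15 mg/kg was the highest dose tested. Toxicity was judged by weight loss of treated animals. Activity is expressed as % increase in life-span (ILS) over untreated tumour-bearing controls.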

[6] = tested on: Calf thymus DNA; experiment: Binding affinity to calf thymus DNA by NMR spectroscopic analysis; format: nucleic-acid assay; conditions: Bos taurus
[7] = tested on: Calf thymus DNA; experiment: Binding affinity to calf thymus DNA at 10:1 DNA to drug molar ratio by circular dichroism spectroscopic analysis; format: nucleic-acid assay; conditions: Bos taurus
[8] = tested on: P388; experiment: Antitumor activity against mouse P388 cells allografted in mouse assessed as increase in life span at 15 mg/kg administered qd on day 1, 5 and 9 relative to control; format: functional; conditions: P388, 24 h; summary of the method: as §2
[9] = tested on: P388; experiment: Antitumor activity against mouse P388 cells allografted in mouse assessed as increase in life span at 1.94 mg/kg administered qd on day 1, 5 and 9 relative to control; format: functional; conditions: P388, 24 h; summary of the method: as §2
[10] = tested on: Mus musculus; experiment: Toxicity in mouse allografted with mouse P388 cells assessed as weight loss at 1.94 to 15 mg/kg administered qd on day 1, 5 and 9; format: organism-based; design: dose 1.94-15 mg/kg
Summary of the method: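 Mice were dosed on a QD 1, 5, 9 schedule at doses up to 15 mg/kg. Toxicity was judged by weight loss of treated animals.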

SMILES | Activity [1] | ΔTm [2] [°C] | EC50 [3] [µM] | EC50 [4] [µM] | ILS at 0.108 mg/kg [5] [%] | Activity [6] | Activity [7] | ILS at 15 mg/kg [8] [%] | ILS at 1.94 mg/kg [9] [%] | Activity [10]
CC[n+]1c(-c2ccccc2)c2cc(N)ccc2c2ccc(N)cc21 | Active |  |  |  |  |  |  |  |  | 
COc1cccc2c1C(=O)c1c(O)c3c(c(O)c1C2=O)C[C@@](O)(C(C)=O)C[C@@H]3O[C@H]1C[C@H](N)[C@H](O)[C@H](C)O1 | Active |  |  |  |  |  |  |  |  | 
Cc1c2oc3c(C)ccc(C(=O)N[C@@H]4C(=O)N[C@H](C(C)C)C(=O)N5CCC[C@H]5C(=O)N(C)CC(=O)N(C)[C@@H](C(C)C)C(=O)O[C@@H]4C)c3nc-2c(C(=O)N[C@@H]2C(=O)N[C@H](C(C)C)C(=O)N3CCC[C@H]3C(=O)N(C)CC(=O)N(C)[C@@H](C(C)C)C(=O)O[C@@H]2C)c(N)c1=O [DACTINOMYCIN] (I: T[dV]P[Sar][NMeV] / II: T[dV]P[Sar][NMeV]; ester I:1-I:C, II:1-II:C; linker I:N-II:N via Actinocin(1to9)) | Active | 7.1 | 0.4 | 0.009 | 100 |  |  |  |  | 
Cc1c2oc3c(C)ccc(C(=O)N[C@@H]4C(=O)N[C@H](C(C)C)C(=O)N5CCC[C@H]5C(=O)N(C)CC(=O)N(C)[C@@H](C(C)C)C(=O)O[C@@H]4C)c3nc-2c(C(=O)N[C@@H]2C(=O)N[C@H](C(C)C)C(=O)N3CCC[C@H]3C(=O)N(C)CC(=O)N(C)[C@@H](C(C)C)C(=O)O[C@@H]2C)cc1=O | Active | 9.9 | 63 | 0.7 |  | Active | Active | 92 | 46 | Non-toxic
Cc1c2oc3c(C)ccc(C(=O)N[C@@H]4C(=O)N[C@H](C(C)C)C(=O)N5CCC[C@H]5C(=O)N(C)CC(=O)N(C)[C@@H](C(C)C)C(=O)O[C@@H]4C)c3nc-2c(C(=O)N[C@@H]2C(=O)N[C@H](C(C)C)C(=O)N3CCC[C@H]3C(=O)N(C)CC(=O)N(C)[C@@H](C(C)C)C(=O)O[C@@H]2C)c(Cl)c1=O | Active | 1.6 | 86 | 13 |  |  | Active |  |  | 
Cc1c2oc3c(C)ccc(C(=O)N[C@@H]4C(=O)N[C@H](C(C)C)C(=O)N5CCC[C@H]5C(=O)N(C)CC(=O)N(C)[C@@H](C(C)C)C(=O)O[C@@H]4C)c3nc-2c(C(=O)N[C@@H]2C(=O)N[C@H](C(C)C)C(=O)N3CCC[C@H]3C(=O)N(C)CC(=O)N(C)[C@@H](C(C)C)C(=O)O[C@@H]2C)c(O)c1=O |  | 0 | > 100 | 24 |  |  |  |  |  | 
